From ChEMBL document CHEMBL3351249, “Potent cholesteryl ester transfer protein inhibitors of reduced lipophilicity: 1,1'-spiro-substituted hexahydrofuroquinoline derivatives” (J Med Chem, 2014)

Tests used:
Mus musculus [1] = experiment: Increase in HDL-cholesterol in hemizygous human CETP transgenic mouse at 10 mg/kg, po dosed for 5 consecutive days; assay type: functional
Procedure, shortened: (§1)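 Male hemizygous hCETP or hCETP/hApoB100 transgenic mice, 26−30 weeks, chow-fed. Compound suspended in 0.5% aqueous hydroxyethylcellulose, oral gavage each morning for 5 or 14 days. EDTA blood taken 7 h post-dose (fed for 5-day, after 4 h fast for 14-day) from vena facialis under isoflurane. HDL/LDL cholesterol measured on Cobas Integra 400 Plus. Mean ± SEM, one-way ANOVA with Bonferroni.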

Mus musculus [2] = experiment: Increase in HDL-cholesterol in hemizygous human CETP transgenic mouse at 1 mg/kg, po dosed for 5 consecutive days; assay type: functional; procedure, shortened: as §1
Mus musculus [3] = experiment: Increase in HDL-cholesterol in hemizygous human CETP transgenic mouse at 3 mg/kg, po dosed for 5 consecutive days; assay type: functional; procedure, shortened: as §1
Plasma [4] = experiment: Plasma concentration in hemizygous human CETP transgenic mouse at 10 mg/kg, po dosed for 5 consecutive days measured on day 5 and day 7 post dose; assay type: ADME, organism-based; set-up: dose 10 mg/kg, route oral; details: in vivo
Plasma [5] = experiment: Plasma concentration in hemizygous human CETP transgenic mouse at 1 mg/kg, po dosed for 5 consecutive days measured on day 5 and day 7 post dose; assay type: ADME, organism-based; set-up: dose 1 mg/kg, route oral; details: in vivo
Plasma [6] = experiment: Plasma concentration in hemizygous human CETP transgenic mouse at 3 mg/kg, po dosed for 5 consecutive days measured on day 5 and day 7 post dose; assay type: ADME, organism-based; set-up: dose 3 mg/kg, route oral; details: in vivo
Mus musculus [7] = experiment: Increase in HDL-cholesterol in human CETP/human ApoB-100 transgenic mouse at 1 mg/kg, po dosed for 14 consecutive days; assay type: functional; procedure, shortened: as §1
Mus musculus [8] = experiment: Increase in HDL-cholesterol in human CETP/human ApoB-100 transgenic mouse at 3 mg/kg, po dosed for 14 consecutive days; assay type: functional; procedure, shortened: as §1
Mus musculus [9] = experiment: Increase in HDL-cholesterol in human CETP/human ApoB-100 transgenic mouse at 10 mg/kg, po dosed for 14 consecutive days; assay type: functional; procedure, shortened: as §1
Mus musculus [10] = experiment: Reduction in plasma LDL-cholesterol in human CETP/human ApoB-100 transgenic mouse at 1 mg/kg, po dosed for 14 consecutive days; assay type: functional; procedure, shortened: as §1
Mus musculus [11] = experiment: Reduction in plasma LDL-cholesterol in human CETP/human ApoB-100 transgenic mouse at 3 mg/kg, po dosed for 14 consecutive days; assay type: functional
Procedure, shortened: (§2)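 Hemizygous male human CETP/human apoB100 transgenic mice (B6.SJL-Tg(APOA-CETP)1Dsg Tg(APOB)1102Sgy N10), aged 26–30 weeks and chow-fed, received oral gavage each morning for 14 consecutive days. Compound was suspended in 0.5% aqueous hydroxyethylcellulose. EDTA blood was taken from the facial vein under isoflurane 7 h post-dose after a 4 h fast. Plasma LDL-cholesterol fraction was measured on an automated analyzer. Data are mean ± SEM.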

Mus musculus [12] = experiment: Reduction in plasma LDL-cholesterol in human CETP/human ApoB-100 transgenic mouse at 10 mg/kg, po dosed for 14 consecutive days; assay type: functional; procedure, shortened: as §2
Plasma [13] = experiment: Drug concentration in plasma of hemizygous human CETP transgenic mouse at 3 mg/kg, po dosed for 5 consecutive days measured on day 3 after cessation of drug treatment; assay type: ADME, organism-based; set-up: dose 3 mg/kg, route oral; details: in vivo
Procedure, shortened: (§3)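 Male hCETP transgenic mice given oral doses for 5 days in 0.5% hydroxyethylcellulose. Tissues and plasma collected at day 3 and day 21 after the last dose. Fat diluted 6:1 with acetonitrile and homogenized. Analysis by LC/MS/MS on a C18 column with QCs at 4.0−1000 nM, accepted within 30% of target.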

Muscle tissue = experiment: Drug concentration in muscle of hemizygous human CETP transgenic mouse at 3 mg/kg, po dosed for 5 consecutive days measured on day 3 after cessation of drug treatment; assay type: ADME, organism-based; set-up: dose 3 mg/kg, route oral; details: in vivo; procedure, shortened: as §3
Liver = experiment: Drug concentration in liver of hemizygous human CETP transgenic mouse at 3 mg/kg, po dosed for 5 consecutive days measured on day 3 after cessation of drug treatment; assay type: ADME, organism-based; set-up: dose 3 mg/kg, route oral; details: in vivo; procedure, shortened: as §3
Kidney = experiment: Drug concentration in kidney of hemizygous human CETP transgenic mouse at 3 mg/kg, po dosed for 5 consecutive days measured on day 3 after cessation of drug treatment; assay type: ADME, organism-based; set-up: dose 3 mg/kg, route oral; details: in vivo; procedure, shortened: as §3
[14] = Drug concentration in testes of hemizygous human CETP transgenic mouse at 3 mg/kg, po dosed for 5 consecutive days measured on day 3 after cessation of drug treatment; assay type: ADME, organism-based, Testis; set-up: dose 3 mg/kg, route oral; details: in vivo; procedure, shortened: as §3
[15] = Drug concentration in adipose fat tissue of hemizygous human CETP transgenic mouse at 3 mg/kg, po dosed for 5 consecutive days measured on day 3 after cessation of drug treatment; assay type: ADME, organism-based; set-up: dose 3 mg/kg, route oral; details: in vivo; procedure, shortened: as §3
[16] = Drug concentration in plasma of hemizygous human CETP transgenic mouse at 3 mg/kg, po dosed for 5 consecutive days measured on day 21 after cessation of drug treatment; assay type: ADME, organism-based; set-up: dose 3 mg/kg, route oral; procedure, shortened: as §3
[17] = Drug concentration in muscle of hemizygous human CETP transgenic mouse at 3 mg/kg, po dosed for 5 consecutive days measured on day 21 after cessation of drug treatment; assay type: ADME, organism-based, Muscle tissue; set-up: dose 3 mg/kg, route oral; details: read-out: Drug uptake; procedure, shortened: as §3
[18] = Drug concentration in liver of hemizygous human CETP transgenic mouse at 3 mg/kg, po dosed for 5 consecutive days measured on day 21 after cessation of drug treatment; assay type: ADME, organism-based; set-up: dose 3 mg/kg, route oral; details: read-out: Drug uptake; procedure, shortened: as §3
[19] = Drug concentration in kidney of hemizygous human CETP transgenic mouse at 3 mg/kg, po dosed for 5 consecutive days measured on day 21 after cessation of drug treatment; assay type: ADME, organism-based; set-up: dose 3 mg/kg, route oral; details: read-out: Drug uptake; procedure, shortened: as §3
[20] = Drug concentration in testes of hemizygous human CETP transgenic mouse at 3 mg/kg, po dosed for 5 consecutive days measured on day 21 after cessation of drug treatment; assay type: ADME, organism-based, Testis; set-up: dose 3 mg/kg, route oral; details: male, read-out: Drug uptake; procedure, shortened: as §3
[21] = Drug concentration in adipose fat tissue of hemizygous human CETP transgenic mouse at 3 mg/kg, po dosed for 5 consecutive days measured on day 21 after cessation of drug treatment; assay type: ADME, organism-based; set-up: dose 3 mg/kg, route oral; details: read-out: Drug uptake; procedure, shortened: as §3
NCI-H295R = experiment: Effect on aldosterone secretion in human NCI-H295R cells up to 10 uM; assay type: ADME, cell-based
Cynomolgus monkey [22] = experiment: Effect on blood pressure in cynomolgus monkey up to 100 mg/kg by telemetry; assay type: ADME, organism-based, Macaca fascicularis; set-up: dose 100 mg/kg; details: in vivo
Procedure, shortened: (§4)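 Acute telemetry study in conscious cynomolgus monkeys at doses up to 100 mg/kg. Blood pressure, left ventricular pressure, contractility, heart rate and ECG (PR, QRS, QT) recorded. Exposure followed as Cmax and MRT.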

Cynomolgus monkey [23] = experiment: Effect on left ventricular pressure in cynomolgus monkey up to 100 mg/kg by telemetry; assay type: ADME, organism-based, Macaca fascicularis, Heart left ventricle; set-up: dose 100 mg/kg; details: in vivo; procedure, shortened: as §4
Cynomolgus monkey [24] = experiment: Effect on myocardial contractility in cynomolgus monkey up to 100 mg/kg by telemetry; assay type: ADME, organism-based, Macaca fascicularis, Myocardium; set-up: dose 100 mg/kg; details: in vivo; procedure, shortened: as §4
Cynomolgus monkey [25] = experiment: Effect on heart rate in cynomolgus monkey up to 100 mg/kg by telemetry; assay type: ADME, organism-based, Macaca fascicularis; set-up: dose 100 mg/kg; details: in vivo; procedure, shortened: as §4
Cynomolgus monkey [26] = experiment: Effect on electrocardiogram parameters in cynomolgus monkey assessed as changes in PR-interval up to 100 mg/kg by telemetry; assay type: ADME, organism-based, Macaca fascicularis; set-up: dose 100 mg/kg; details: in vivo; procedure, shortened: as §4
Cynomolgus monkey [27] = experiment: Effect on electrocardiogram parameters in cynomolgus monkey assessed as changes in QRS-complex up to 100 mg/kg by telemetry; assay type: ADME, organism-based, Macaca fascicularis; set-up: dose 100 mg/kg; details: in vivo; procedure, shortened: as §4
Cynomolgus monkey [28] = experiment: Effect on electrocardiogram parameters in cynomolgus monkey assessed as changes in QT-interval up to 100 mg/kg by telemetry; assay type: ADME, organism-based, Macaca fascicularis; set-up: dose 100 mg/kg; details: in vivo; procedure, shortened: as §4
[29] = Cmax in cynomolgus monkey up to 100 mg/kg; assay type: ADME, organism-based, Macaca fascicularis; set-up: dose 100 mg/kg; details: in vivo; procedure, shortened: as §4
[30] = Mean residence time in cynomolgus monkey up to 100 mg/kg; assay type: ADME, organism-based, Macaca fascicularis; set-up: dose 100 mg/kg; details: in vivo; procedure, shortened: as §4
[31] = biological target: T1, Cholesteryl ester transfer protein (Homo sapiens, UniProt P11597); experiment: Inhibition of human recombinant CETP in presence of 88% human plasma by fluorescence transfer assay
T1 sequence (P11597 whole entry): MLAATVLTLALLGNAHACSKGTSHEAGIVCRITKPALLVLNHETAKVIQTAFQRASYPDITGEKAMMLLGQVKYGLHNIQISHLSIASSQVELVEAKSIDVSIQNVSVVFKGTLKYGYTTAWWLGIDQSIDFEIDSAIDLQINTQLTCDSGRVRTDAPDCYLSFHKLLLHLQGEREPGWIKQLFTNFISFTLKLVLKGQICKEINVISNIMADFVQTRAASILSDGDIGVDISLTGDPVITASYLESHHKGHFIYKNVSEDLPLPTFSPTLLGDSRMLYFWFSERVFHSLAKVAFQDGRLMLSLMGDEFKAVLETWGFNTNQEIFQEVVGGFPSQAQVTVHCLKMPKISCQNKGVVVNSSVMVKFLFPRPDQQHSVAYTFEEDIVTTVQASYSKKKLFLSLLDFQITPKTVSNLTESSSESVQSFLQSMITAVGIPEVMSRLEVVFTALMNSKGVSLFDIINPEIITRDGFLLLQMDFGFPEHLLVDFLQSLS
Procedure, shortened: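 Fluorescent neutral-lipid transfer from donor to acceptor particles by human recombinant CETP, with the test compound added in DMSO. Incubation 3 h at 37 °C. CE transfer is read as the fluorescence change at 485/535 nm. IC50 comes from a four-parameter logistic fit with variable slope. For this line the reaction contains 88% human plasma.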

[32] = AUC (0 to 24 hrs) in C57BL/6J mouse at 10 umol/kg, po; assay type: ADME, organism-based; set-up: time < 24 hr, dose 10 umol/kg, route oral; details: plasma
[33] = Clearance in C57BL/6J mouse at 1 umol/kg, iv; assay type: ADME, organism-based; details: in vivo
[34] = Mean residence time in C57BL/6J mouse at 1 umol/kg, iv; assay type: ADME, organism-based; details: in vivo
[35] = Volume of distribution at steady state in C57BL/6J mouse at 1 umol/kg, iv; assay type: ADME, organism-based; details: in vivo, read-out: Vdss
Mus musculus [36] = experiment: Inhibition of plasma CETP activity in hemizygous human CETP transgenic mouse dosed for 5 or 14 consecutive days via oral gavage; assay type: functional, organism-based
Mus musculus [37] = experiment: Increase in HDL-cholesterol in hemizygous human CETP transgenic mouse dosed for 5 consecutive days via oral gavage; assay type: functional, organism-based; procedure, shortened: as §1
Mus musculus [38] = experiment: Increase in HDL-cholesterol in hemizygous human CETP transgenic mouse dosed for 14 consecutive days via oral gavage; assay type: functional, organism-based; procedure, shortened: as §1
Mus musculus [39] = experiment: Reduction in LDL-cholesterol in hemizygous human CETP/human apoB100 transgenic mouse dosed for 14 consecutive days via oral gavage

concentration (Plasma [4]): 671 nM
concentration (Plasma [5]): 96 nM
concentration (Plasma [6]): 206 nM
Drug uptake (Plasma [13]): Active
Drug uptake (Muscle tissue): Active
Drug uptake (Liver): Active
Drug uptake (Kidney): Active
Drug uptake [14]: Active
Drug uptake [15]: Active
concentration at 21 days after cessation of treatment [16]: < 30 nM
concentration at 21 days after cessation of treatment [17]: < 30 nM
concentration at 21 days after cessation of treatment [18]: < 30 nM
concentration at 21 days after cessation of treatment [19]: < 30 nM
concentration at 21 days after cessation of treatment [20]: < 30 nM
concentration at 21 days after cessation of treatment [21]: < 30 nM
Cmax [29]: > 10000 nM
MRT [30]: > 20 h
IC50 [31]: 0.151 µM
AUC(0-t) at 24 h [32]: 4.9 µM·h
clearance [33]: 16 mL/min/kg
MRT [34]: 6.1 h
Vd [35]: 5.9 L/kg
Structure (SMILES): CC(C)c1nc2c(c3c1[C@@H](c1ccc(C(F)(F)F)cc1)OC31CCOCC1)[C@@H](O)CC(C)(C)C2
Activity (Mus musculus [1]): 37.4%
Activity (Mus musculus [2]): 55.6%
Activity (Mus musculus [3]): 74.4%
Activity (Mus musculus [7]): 23.5%
Activity (Mus musculus [8]): 32.3%
Activity (Mus musculus [9]): 37.2%
inhibition in vivo at 1 mg/kg (Mus musculus [10]): 26.2%
inhibition in vivo at 3 mg/kg (Mus musculus [11]): 49%
inhibition in vivo at 10 mg/kg (Mus musculus [12]): 60%
Activity (NCI-H295R): Non-toxic
Activity (Cynomolgus monkey [22]): Non-toxic
Activity (Cynomolgus monkey [23]): Non-toxic
Activity (Cynomolgus monkey [24]): Non-toxic
Activity (Cynomolgus monkey [25]): Non-toxic
Activity (Cynomolgus monkey [26]): Non-toxic
Activity (Cynomolgus monkey [27]): Non-toxic
Activity (Cynomolgus monkey [28]): Non-toxic
inhibition (Mus musculus [36]): Dose-dependent effect
Activity (Mus musculus [37]): Dose-dependent effect
Activity (Mus musculus [38]): Dose-dependent effect
Activity (Mus musculus [39]): Dose-dependent effect
